Experimental data published in ChEMBL document CHEMBL3098117, “Identification and optimization of an aminoalcohol-carbazole series with antimalarial properties” (ACS Med Chem Lett, 2013).
Active and inactive are the calls of the source. The calls are words filed in the database; no cut-off is given here.

Legend:
Plasmodium falciparum [1] = assay: Antimalarial activity against chloroquine, pyrimethamine, cycloguanil-resistant Plasmodium falciparum 7G8; assay type: functional, organism-based
[2] = Terminal half life in NMRI mouse at 5 mg/kg, po by LC-MS/MS analysis; assay type: ADME, organism-based; design: dose 5 mg/kg, route oral; conditions: in vivo, read-out: beta t1/2 (converted)
Cytochrome P450 2C19 = Cytochrome P450 2C19 (Homo sapiens, UniProt P33261); assay: Inhibition of human recombinant CYP2C19 expressed in baculovirus-infected insect cells preincubated for 15 mins followed by substrate addition measured after 30 mins by luminescence assay; assay type: ADME; conditions: recombinant enzyme, 0.5 h
Chain of Cytochrome P450 2C19 (P33261 whole entry): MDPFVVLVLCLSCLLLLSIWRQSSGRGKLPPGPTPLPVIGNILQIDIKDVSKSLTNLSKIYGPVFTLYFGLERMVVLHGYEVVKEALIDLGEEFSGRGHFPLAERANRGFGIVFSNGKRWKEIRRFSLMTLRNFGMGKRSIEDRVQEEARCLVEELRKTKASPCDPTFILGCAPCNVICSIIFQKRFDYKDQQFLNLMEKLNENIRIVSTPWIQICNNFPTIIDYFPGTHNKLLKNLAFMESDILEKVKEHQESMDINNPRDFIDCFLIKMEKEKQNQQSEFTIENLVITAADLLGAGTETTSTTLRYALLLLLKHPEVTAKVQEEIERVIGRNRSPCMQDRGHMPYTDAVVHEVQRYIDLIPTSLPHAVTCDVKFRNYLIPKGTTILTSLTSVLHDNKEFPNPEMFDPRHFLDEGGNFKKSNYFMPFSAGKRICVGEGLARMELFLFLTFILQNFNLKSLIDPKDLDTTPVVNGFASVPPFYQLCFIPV

Cytochrome P450 2C9 = Cytochrome P450 2C9 (Homo sapiens, UniProt P11712); assay: Inhibition of human recombinant CYP2C9 expressed in baculovirus-infected insect cells preincubated for 15 mins followed by substrate addition measured after 30 mins by luminescence assay; assay type: ADME; conditions: recombinant enzyme, 0.5 h
Chain of Cytochrome P450 2C9 (P11712 whole entry): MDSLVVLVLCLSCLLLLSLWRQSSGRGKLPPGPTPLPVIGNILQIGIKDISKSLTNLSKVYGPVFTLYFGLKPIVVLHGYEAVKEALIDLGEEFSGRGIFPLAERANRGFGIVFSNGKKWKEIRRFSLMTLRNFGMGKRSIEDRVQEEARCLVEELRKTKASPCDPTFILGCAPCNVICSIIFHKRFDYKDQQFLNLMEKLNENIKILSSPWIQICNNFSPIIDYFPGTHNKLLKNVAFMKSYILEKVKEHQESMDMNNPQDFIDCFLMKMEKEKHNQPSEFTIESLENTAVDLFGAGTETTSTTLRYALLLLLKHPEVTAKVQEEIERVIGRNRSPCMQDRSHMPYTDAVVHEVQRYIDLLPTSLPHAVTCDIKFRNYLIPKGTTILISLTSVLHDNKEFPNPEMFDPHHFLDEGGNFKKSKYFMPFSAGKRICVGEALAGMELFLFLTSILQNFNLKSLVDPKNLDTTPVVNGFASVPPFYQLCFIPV

Plasmodium berghei [3] = assay: Antimalarial activity against Plasmodium berghei ANKA expressing GFP infected in NMRI mouse assessed as reduction in parasitemia at 100 mg/kg/day, po qd for 4 days measured at 24 hrs after last dose relative to control; assay type: functional; design: scale not given: the % may be the effect or the level left
Summary of the method: (§1)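 P. berghei-infected mice dosed orally once daily on days 0–3, first dose 4 h postinfection, at 3, 10, 30 and 100 mg/kg/day. Red blood cell parasitemia and plasma exposure measured on day 4, 24 h after last dose; ED50 derived from dose-response; survival then monitored for 26 further days as mean survival days.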

[4] = biological target: Voltage-dependent L-type calcium channel subunit alpha-1C (Homo sapiens, UniProt Q13936); assay: Inhibition of human Cav1.2 channel
Chain of Voltage-dependent L-type calcium channel subunit alpha-1C (Q13936 whole entry): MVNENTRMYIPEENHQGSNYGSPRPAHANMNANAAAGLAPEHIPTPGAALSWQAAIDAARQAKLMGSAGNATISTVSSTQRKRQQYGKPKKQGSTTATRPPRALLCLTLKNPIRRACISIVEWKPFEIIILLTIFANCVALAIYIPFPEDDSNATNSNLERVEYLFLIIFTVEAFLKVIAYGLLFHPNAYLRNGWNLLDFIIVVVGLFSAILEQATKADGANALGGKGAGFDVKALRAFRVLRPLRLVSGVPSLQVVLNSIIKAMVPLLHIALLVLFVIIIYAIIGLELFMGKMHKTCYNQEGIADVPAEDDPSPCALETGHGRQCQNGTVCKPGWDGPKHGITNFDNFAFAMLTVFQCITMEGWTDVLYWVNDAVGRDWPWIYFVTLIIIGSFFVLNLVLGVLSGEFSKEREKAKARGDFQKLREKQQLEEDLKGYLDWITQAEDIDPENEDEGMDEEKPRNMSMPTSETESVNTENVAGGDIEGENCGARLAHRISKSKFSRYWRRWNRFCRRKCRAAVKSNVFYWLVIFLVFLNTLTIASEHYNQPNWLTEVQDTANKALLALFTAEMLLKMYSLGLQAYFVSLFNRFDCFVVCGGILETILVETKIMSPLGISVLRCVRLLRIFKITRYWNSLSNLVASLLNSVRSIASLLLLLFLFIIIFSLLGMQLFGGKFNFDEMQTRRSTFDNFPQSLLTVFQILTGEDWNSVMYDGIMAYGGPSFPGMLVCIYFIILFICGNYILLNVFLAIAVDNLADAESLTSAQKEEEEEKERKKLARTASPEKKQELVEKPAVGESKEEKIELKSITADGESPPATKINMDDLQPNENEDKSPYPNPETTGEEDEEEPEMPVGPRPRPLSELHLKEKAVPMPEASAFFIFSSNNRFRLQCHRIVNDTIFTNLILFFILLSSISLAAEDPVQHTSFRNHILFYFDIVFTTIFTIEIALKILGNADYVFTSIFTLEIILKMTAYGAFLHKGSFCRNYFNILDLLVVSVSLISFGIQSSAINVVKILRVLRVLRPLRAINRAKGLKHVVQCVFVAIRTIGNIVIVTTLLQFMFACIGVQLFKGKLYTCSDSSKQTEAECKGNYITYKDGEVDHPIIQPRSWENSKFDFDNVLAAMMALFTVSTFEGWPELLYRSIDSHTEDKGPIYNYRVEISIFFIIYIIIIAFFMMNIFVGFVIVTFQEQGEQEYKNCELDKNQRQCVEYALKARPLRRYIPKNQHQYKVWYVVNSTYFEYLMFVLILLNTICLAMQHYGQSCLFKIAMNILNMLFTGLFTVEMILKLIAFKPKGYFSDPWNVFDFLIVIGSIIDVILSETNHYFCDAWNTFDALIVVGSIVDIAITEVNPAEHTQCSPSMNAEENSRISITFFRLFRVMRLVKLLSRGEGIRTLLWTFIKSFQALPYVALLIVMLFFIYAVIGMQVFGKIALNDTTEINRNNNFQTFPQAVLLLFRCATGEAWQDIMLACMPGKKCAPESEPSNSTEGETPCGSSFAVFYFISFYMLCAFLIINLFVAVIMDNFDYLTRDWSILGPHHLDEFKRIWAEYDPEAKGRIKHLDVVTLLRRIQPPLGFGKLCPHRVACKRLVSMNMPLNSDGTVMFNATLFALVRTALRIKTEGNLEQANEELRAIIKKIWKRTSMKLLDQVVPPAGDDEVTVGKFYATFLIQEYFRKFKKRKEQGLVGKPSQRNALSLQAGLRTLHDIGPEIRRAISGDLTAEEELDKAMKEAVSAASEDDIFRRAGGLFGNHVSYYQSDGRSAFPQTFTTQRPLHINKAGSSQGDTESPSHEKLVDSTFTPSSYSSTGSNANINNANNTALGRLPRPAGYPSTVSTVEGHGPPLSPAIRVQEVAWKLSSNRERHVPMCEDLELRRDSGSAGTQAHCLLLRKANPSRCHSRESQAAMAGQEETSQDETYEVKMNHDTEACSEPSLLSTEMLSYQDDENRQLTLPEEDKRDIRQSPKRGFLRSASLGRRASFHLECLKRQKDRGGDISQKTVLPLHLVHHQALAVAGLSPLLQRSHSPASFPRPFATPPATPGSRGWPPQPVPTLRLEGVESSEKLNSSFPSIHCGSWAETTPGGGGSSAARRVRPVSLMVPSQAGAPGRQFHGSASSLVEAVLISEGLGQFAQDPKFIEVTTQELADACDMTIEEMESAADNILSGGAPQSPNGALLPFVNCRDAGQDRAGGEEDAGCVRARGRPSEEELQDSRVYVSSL

Plasmodium falciparum [5] = assay: Antimalarial activity against mefloquine-resistant Plasmodium falciparum TM91C235; assay type: functional, organism-based
[6] = Cmax in NMRI mouse at 1 mg/kg, iv and 5 mg/kg, po by LC-MS/MS analysis; assay type: ADME, organism-based; conditions: in vivo
Salmonella typhimurium = assay: Mutagenic activity in Salmonella typhimurium by Ames test under metabolic conditions; assay type: toxicity, organism-based; conditions: salmonella enterica subsp. enterica serovar typhimurium
Plasmodium falciparum [7] = assay: Antimalarial activity against chloroquine and pyrimethamine-resistant Plasmodium falciparum K1; assay type: functional, organism-based
Summary of the method: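 P. falciparum cultured with test drug in human red blood cells for 3 days. Growth read out as hypoxanthine incorporation.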

Plasmodium falciparum [8] = assay: Antimalarial activity against chloroquine, pyrimethamine, sulfadoxine, quinine and mefloquine-sensitive Plasmodium falciparum D6; assay type: functional, organism-based
[9] = biological target: T1, Inward rectifier potassium channel 2 (Homo sapiens, UniProt P63252); assay: Inhibition of human Kir2.1 channel
T1 sequence (P63252 whole entry): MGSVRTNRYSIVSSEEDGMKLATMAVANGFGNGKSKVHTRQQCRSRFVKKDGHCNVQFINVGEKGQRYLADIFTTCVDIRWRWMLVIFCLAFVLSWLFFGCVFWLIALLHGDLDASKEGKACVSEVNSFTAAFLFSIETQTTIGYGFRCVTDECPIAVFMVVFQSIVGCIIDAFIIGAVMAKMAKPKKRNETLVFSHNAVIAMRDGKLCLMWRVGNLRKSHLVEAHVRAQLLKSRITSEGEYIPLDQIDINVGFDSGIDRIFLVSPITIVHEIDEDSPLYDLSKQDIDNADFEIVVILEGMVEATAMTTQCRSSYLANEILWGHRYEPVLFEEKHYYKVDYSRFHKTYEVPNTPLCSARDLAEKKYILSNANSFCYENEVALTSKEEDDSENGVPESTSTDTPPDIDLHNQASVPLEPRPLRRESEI

Plasmodium berghei [10] = assay: Antimalarial activity against Plasmodium berghei ANKA expressing GFP infected in NMRI mouse assessed as effect on mouse survival at 10 mg/kg/day, po qd for 4 days measured at 24 hrs after last dose; assay type: functional, organism-based; summary of the method: as §1
Cytochrome P450 1A2 = biological target: T2, Cytochrome P450 1A2 (Homo sapiens, UniProt P05177); assay: Inhibition of human recombinant CYP1A2 expressed in baculovirus-infected insect cells preincubated for 15 mins followed by substrate addition measured after 30 mins by luminescence assay; assay type: ADME; conditions: recombinant enzyme, 0.5 h
T2 sequence (P05177 whole entry): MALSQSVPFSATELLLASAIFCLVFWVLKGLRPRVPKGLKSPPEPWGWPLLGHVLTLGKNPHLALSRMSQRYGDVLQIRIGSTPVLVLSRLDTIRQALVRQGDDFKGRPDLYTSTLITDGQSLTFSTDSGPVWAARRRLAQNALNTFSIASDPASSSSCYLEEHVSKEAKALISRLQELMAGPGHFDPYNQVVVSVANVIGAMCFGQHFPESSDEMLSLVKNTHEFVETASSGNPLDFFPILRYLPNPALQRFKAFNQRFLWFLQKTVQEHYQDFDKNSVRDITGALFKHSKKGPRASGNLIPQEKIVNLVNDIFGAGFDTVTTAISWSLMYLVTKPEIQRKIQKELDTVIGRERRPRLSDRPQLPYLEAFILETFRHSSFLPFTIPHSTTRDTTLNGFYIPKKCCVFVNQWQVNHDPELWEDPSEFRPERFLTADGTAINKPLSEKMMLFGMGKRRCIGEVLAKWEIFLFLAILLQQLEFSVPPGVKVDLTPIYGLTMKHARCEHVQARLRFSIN

Cytochrome P450 3A4 = Cytochrome P450 3A4 (Homo sapiens, UniProt P08684); assay: Inhibition of human recombinant CYP3A4 expressed in baculovirus-infected insect cells preincubated for 15 mins followed by substrate addition measured after 30 mins by luminescence assay; assay type: ADME; conditions: recombinant enzyme, 0.5 h
Cytochrome P450 2D6 = Cytochrome P450 2D6 (Homo sapiens, UniProt P10635); assay: Inhibition of human recombinant CYP2D6 expressed in baculovirus-infected insect cells preincubated for 15 mins followed by substrate addition measured after 30 mins by luminescence assay; assay type: ADME; conditions: recombinant enzyme, 0.5 h
Chain of Cytochrome P450 2D6 (P10635 whole entry): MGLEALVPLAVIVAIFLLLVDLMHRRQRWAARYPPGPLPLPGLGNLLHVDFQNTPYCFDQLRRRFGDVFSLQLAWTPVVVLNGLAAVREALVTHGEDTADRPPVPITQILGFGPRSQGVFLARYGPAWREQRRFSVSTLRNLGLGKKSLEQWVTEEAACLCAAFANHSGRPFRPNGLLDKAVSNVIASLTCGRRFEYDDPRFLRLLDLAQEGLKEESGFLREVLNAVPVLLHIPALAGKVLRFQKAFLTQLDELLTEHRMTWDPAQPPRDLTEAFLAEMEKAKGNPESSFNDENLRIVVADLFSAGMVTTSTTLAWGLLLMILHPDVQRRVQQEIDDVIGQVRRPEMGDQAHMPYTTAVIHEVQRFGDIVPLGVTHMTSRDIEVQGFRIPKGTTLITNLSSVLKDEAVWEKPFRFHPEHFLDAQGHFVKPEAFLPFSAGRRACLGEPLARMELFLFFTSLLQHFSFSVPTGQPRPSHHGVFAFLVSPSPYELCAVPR

[11] = Oral bioavailability in NMRI mouse at 5 mg/kg by LC-MS/MS analysis; assay type: ADME, organism-based; conditions: in vivo
hERG (KCNH2) = hERG (KCNH2) (Homo sapiens, UniProt Q12809); assay: Inhibition of human ERG expressed in CHO cells at 10 uM relative to control; assay type: cell-based; conditions: CHO cells expressing human ERG
Chain of hERG (KCNH2) (Q12809 whole entry): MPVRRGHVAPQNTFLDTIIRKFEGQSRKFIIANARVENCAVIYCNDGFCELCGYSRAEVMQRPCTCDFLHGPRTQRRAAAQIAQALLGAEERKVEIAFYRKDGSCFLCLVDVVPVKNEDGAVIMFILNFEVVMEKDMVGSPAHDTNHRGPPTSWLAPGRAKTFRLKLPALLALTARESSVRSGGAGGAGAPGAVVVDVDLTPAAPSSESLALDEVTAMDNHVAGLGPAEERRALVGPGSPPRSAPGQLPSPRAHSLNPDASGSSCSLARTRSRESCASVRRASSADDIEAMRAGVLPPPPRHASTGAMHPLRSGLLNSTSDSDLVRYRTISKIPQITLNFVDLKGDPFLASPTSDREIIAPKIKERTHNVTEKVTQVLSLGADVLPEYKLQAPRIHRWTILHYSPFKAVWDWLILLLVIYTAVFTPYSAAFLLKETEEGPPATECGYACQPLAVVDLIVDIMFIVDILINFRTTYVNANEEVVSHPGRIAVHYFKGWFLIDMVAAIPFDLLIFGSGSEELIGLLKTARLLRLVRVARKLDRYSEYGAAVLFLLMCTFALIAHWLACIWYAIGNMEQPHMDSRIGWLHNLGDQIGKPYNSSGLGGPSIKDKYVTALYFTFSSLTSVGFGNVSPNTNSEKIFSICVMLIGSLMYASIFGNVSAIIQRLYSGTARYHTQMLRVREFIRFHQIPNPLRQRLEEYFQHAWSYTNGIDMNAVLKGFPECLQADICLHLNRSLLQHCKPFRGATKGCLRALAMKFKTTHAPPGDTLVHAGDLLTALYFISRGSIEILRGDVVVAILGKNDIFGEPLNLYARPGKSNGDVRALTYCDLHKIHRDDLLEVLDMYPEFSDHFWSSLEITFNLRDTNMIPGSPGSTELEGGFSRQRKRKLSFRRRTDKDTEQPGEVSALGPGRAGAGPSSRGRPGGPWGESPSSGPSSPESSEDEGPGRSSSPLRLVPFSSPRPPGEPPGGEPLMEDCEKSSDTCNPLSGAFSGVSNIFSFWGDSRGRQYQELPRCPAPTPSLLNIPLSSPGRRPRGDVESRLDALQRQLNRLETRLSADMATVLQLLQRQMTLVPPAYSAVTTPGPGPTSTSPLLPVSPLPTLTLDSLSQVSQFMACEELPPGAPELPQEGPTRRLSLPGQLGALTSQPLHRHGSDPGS

Cytochrome P450 2B6 = biological target: T3, Cytochrome P450 2B6 (Homo sapiens, UniProt P20813); assay: Inhibition of human recombinant CYP2B6 expressed in baculovirus-infected insect cells preincubated for 15 mins followed by substrate addition measured after 30 mins by luminescence assay; assay type: ADME; conditions: recombinant enzyme, 0.5 h
T3 sequence (P20813 whole entry): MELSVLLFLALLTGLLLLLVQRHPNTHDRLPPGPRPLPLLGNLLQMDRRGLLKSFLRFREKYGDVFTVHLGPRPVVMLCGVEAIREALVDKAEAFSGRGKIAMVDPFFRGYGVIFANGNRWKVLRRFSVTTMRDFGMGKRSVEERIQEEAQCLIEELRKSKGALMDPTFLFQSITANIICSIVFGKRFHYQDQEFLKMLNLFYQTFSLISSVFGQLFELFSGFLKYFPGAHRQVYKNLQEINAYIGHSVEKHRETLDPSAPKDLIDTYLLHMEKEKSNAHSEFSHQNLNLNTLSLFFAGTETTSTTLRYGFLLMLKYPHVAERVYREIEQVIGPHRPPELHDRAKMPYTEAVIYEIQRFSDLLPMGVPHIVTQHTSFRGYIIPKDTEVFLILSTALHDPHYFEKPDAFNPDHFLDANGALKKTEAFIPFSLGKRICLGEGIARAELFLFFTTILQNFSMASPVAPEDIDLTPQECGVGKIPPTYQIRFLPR

[12] = AUC in NMRI mouse at 1 mg/kg, iv and 5 mg/kg, po by LC-MS/MS analysis; assay type: ADME, organism-based; conditions: plasma

For OC(CNC1CCCCC1)Cn1c2ccc(Br)cc2c2cc(Br)ccc21 (racemic), the Activity (Plasmodium falciparum [1]) was “Active”, the half-life [2] was 15 h and the “inhibition (INH)” value (Cytochrome P450 2C19) was “Active”. For the same compound, the “inhibition (INH)” value (Cytochrome P450 2C9) was “Active”, the Activity (Plasmodium berghei [3]) was 99.97% and the “inhibition (INH)” value [4] was “Not Active”. For the same compound, the Activity (Plasmodium falciparum [5]) was “Active”, the Cmax [6] was 158 ng/mL and the Activity (Salmonella typhimurium) was “Non-toxic”. The Activity (Plasmodium falciparum [7]) was “Active”, the Activity (Plasmodium falciparum [8]) was “Active” and the “inhibition (INH)” value [9] was “Not Active”. The Activity (Plasmodium berghei [10]) was “inactive”, the “inhibition (INH)” value (Cytochrome P450 1A2) was “Active” and the “inhibition (INH)” value (Cytochrome P450 3A4) was “Active”. For the same compound, the “inhibition (INH)” value (Cytochrome P450 2D6) was “Active”, the bioavailability [11] was 50% and the inhibition at 10 µM (hERG (KCNH2)) was 99%. The “inhibition (INH)” value (Cytochrome P450 2B6) was “Active” and the AUC [12] was 3750 ng·h/mL.
